From ChEMBL document CHEMBL1772938, “Optimization of 3-(phenylthio)quinolinium compounds against opportunistic fungal pathogens” (Eur J Med Chem, 2011)

How the values were obtained:
[1] = tested on: Cryptococcus neoformans; test: Antimicrobial activity against Cryptococcus neoformans ATCC 90113 by CLSI method; format: functional
Summary of the method: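 C. neoformans in Sabouraud dextrose broth, inoculum per the 0.5 McFarland standard. Saline serial dilutions of DMSO samples were tested in duplicate, with a final top concentration of 20 μg/mL. OD 630 nm was read before and after incubation. IC50 was derived from % growth versus concentration. MIC was judged visually as the lowest concentration with no detectable growth. Amphotericin B served as the drug control.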

[2] = tested on: Candida albicans; test: Antimicrobial activity against Candida albicans ATCC 90028 by CLSI method; format: functional
Summary of the method: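 C. albicans inoculum was made to the 0.5 McFarland standard in Sabouraud dextrose broth or RPMI 1640. Samples came from DMSO stocks serially diluted in saline, in duplicate, starting at a final 20 μg/mL. Plates were read at OD 630 nm before and after incubation. IC50 came from the % growth versus concentration plot; MIC was the lowest concentration with no visible growth. Included: growth, solvent and blank controls, plus amphotericin B.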

[3] = tested on: Aspergillus fumigatus; test: Antimicrobial activity against Aspergillus fumigatus ATCC 90906 by CLSI method; format: functional
Summary of the method: (§1)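 Modified CLSI broth microdilution. DMSO stocks were serially diluted in saline and run in duplicate. Inoculum was set by the 0.5 McFarland standard in YM broth for MIC, or in RPMI-1640 + 5% Alamar Blue for IC50. The top final concentration was 20 μg/mL. Fluorescence (544ex/590em) was read before and after incubation. IC50 was taken from % growth versus concentration; MIC was read visually as no blue-to-pink change.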

[4] = tested on: Cryptococcus neoformans; test: Antimicrobial activity against Cryptococcus neoformans ATCC 90113 by alamar blue assay; format: functional, organism-based
[5] = tested on: Candida albicans; test: Antimicrobial activity against Candida albicans ATCC 90028 by alamar blue assay; format: functional, organism-based
[6] = tested on: Aspergillus fumigatus; test: Antimicrobial activity against Aspergillus fumigatus ATCC 90906 by alamar blue assay; format: functional, organism-based; summary of the method: as §1
[7] = tested on: Vero; test: Cytotoxicity against african green monkey Vero cells at 10 ug/ml after 48 hrs by neutral red assay; format: cell-based; details: chlorocebus sabaeus
Summary of the method: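 VERO kidney cells were seeded at 25,000 cells/well and incubated 24 h. Samples were added up to 10 μg/mL and incubated a further 48 h. Viable cells were counted by neutral red uptake. IC50 came from growth-inhibition dose curves. Doxorubicin was the positive control and DMSO the vehicle control.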

[8] = tested on: Nakaseomyces glabratus; test: Antimicrobial activity against Candida glabrata ATCC 90030 by CLSI method; format: functional
Summary of the method: (§2)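 Modified CLSI microdilution. DMSO samples were serially diluted in saline and tested in duplicate against inoculum adjusted by the 0.5 McFarland standard. The final test range started at 20 μg/mL. Plates were read before and after incubation. IC50 came from % growth versus concentration; MIC was the lowest concentration without visible growth. Growth, solvent, blank and amphotericin B controls were on each plate.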

[9] = tested on: Pichia kudriavzevii; test: Antimicrobial activity against Candida krusei ATCC 6258 by CLSI method; format: functional; summary of the method: as §2
[10] = tested on: Nakaseomyces glabratus; test: Antimicrobial activity against Candida glabrata ATCC 90030 by alamar blue assay; format: functional, organism-based
[11] = tested on: Pichia kudriavzevii; test: Antimicrobial activity against Candida krusei ATCC 6258 by alamar blue assay; format: functional, organism-based
[12] = Selectivity index, ratio of TC50 for african green monkey Vero cells to IC50 for Cryptococcus neoformans ATCC 90113; format: toxicity, cell-based; details: read-out: Selectivity Index

Row | MIC [1] [µg/mL] | MIC [2] [µg/mL] | MIC [3] [µg/mL] | MIC [8] [µg/mL] | MIC [9] [µg/mL] | Compound | MFC [1] [µg/mL] | MFC [2] [µg/mL] | MFC [3] [µg/mL] | IC50 [4] [µg/mL] | IC50 [5] [µg/mL] | IC50 [6] [µg/mL] | Activity [7] | MFC [8] [µg/mL] | MFC [9] [µg/mL] | IC50 [10] [µg/mL] | IC50 [11] [µg/mL] | selectivity ratio [12]
1 | 10 | > 20 | 20 |  |  | Fc1cccc(Sc2cc3ccccc3[n+](CCCCCc3ccccc3)c2)c1.[I-] | > 20 | > 20 | > 20 | 7 | > 20 | 5 | Non-toxic |  |  |  |  | 
2 | 0.6 | 2.5 | 2.5 | 10 | 2.5 | FC(F)(F)c1ccc(Sc2cc3ccccc3[n+](CCCCCC3CCCCC3)c2)cc1.[I-] | 0.6 | 2.5 | > 20 | 0.3 | 0.8 | 1.7 | Non-toxic | 10 | 5 | 4.7 | 1.3 | > 33
3 | 2.5 | 10 | 20 | > 20 | 10 | Oc1cccc(Sc2cc3ccccc3[n+](CCCCCC3CCCCC3)c2)c1.[I-] | 5 | 20 | > 20 | 1.3 | 3.5 | 10 | Non-toxic | > 20 | 20 | > 20 | 5.1 | > 7.7
4 | 20 | > 20 | 20 |  |  | Fc1ccc(Sc2cc3ccccc3[n+](CCCCCc3ccccc3)c2)cc1.[I-] | > 20 | > 20 | > 20 | 15 | > 20 | 9 | Non-toxic |  |  |  |  | 
5 | 0.6 | 2.5 | 2.5 | 10 | 2.5 | FC(F)(F)c1cccc(Sc2cc3ccccc3[n+](CCCCCC3CCCCC3)c2)c1.[I-] | 0.6 | 5 | > 20 | 0.4 | 1.3 | 2.2 | Non-toxic | 10 | 2.5 | 4.6 | 1.2 | > 25
6 | 5 | > 20 | > 20 |  |  | Cc1ccccc1Sc1cc2ccccc2[n+](CCCCCc2ccccc2)c1.[I-] | 20 | > 20 | > 20 | 4 | > 20 | > 20 | Non-toxic |  |  |  |  | 
7 | 1.3 | 10 | 20 | > 20 | 5 | Oc1ccc(Sc2cc3ccccc3[n+](CCCCCC3CCCCC3)c2)cc1.[I-] | 2.5 | 20 | > 20 | 0.7 | 3.9 | 7.9 | Non-toxic | > 20 | 5 | > 20 | 1.5 | > 14
8 | 20 | > 20 | 20 |  |  | Fc1ccccc1Sc1cc2ccccc2[n+](CCCCCc2ccccc2)c1.[I-] | > 20 | > 20 | > 20 | 9.5 | > 20 | 9 | Non-toxic |  |  |  |  | 
9 | 1.3 | 20 | 20 | 20 | 5 | N#Cc1cccc(Sc2cc3ccccc3[n+](CCCCCC3CCCCC3)c2)c1.[I-] | 5 | 20 | > 20 | 0.7 | 6.7 | 19 | Non-toxic | 20 | 10 | 13 | 1.4 | > 14
10 | 5 | > 20 | > 20 |  |  | FC(F)(F)c1ccccc1Sc1cc2ccccc2[n+](CCCCCc2ccccc2)c1.[I-] | 10 | > 20 | > 20 | 2.2 | 12 | 6.9 | Non-toxic |  |  |  |  | 
11 | 1.3 | 10 | 20 | 10 | 5 | N#Cc1ccc(Sc2cc3ccccc3[n+](CCCCCC3CCCCC3)c2)cc1.[I-] | 5 | 20 | > 20 | 0.5 | 6.2 | 19 | Non-toxic | 20 | 10 | 6.3 | 2.3 | > 20
12 | 5 | > 20 | > 20 |  |  | FC(F)(F)c1cccc(Sc2cc3ccccc3[n+](CCCCCc3ccccc3)c2)c1.[I-] | 10 | > 20 | > 20 | 2.1 | 14 | 17 | Non-toxic |  |  |  |  | 
13 | 0.6 | 2.5 | 5 | 5 | 1.3 | FC(F)(F)c1ccccc1Sc1cc2ccccc2[n+](CCCCCC2CCCCC2)c1.[I-] | 1.3 | 2.5 | 5 | 0.3 | 1.1 | 1.8 | Non-toxic | 10 | 1.3 | 3 | 1.1 | > 33
